Measurements reported in ChEMBL document CHEMBL3351423, “2-Phenylaminonaphthoquinones and related compounds: synthesis, trypanocidal and cytotoxic activities” (Bioorg Med Chem, 2014).

Tests used:
Trypanosoma cruzi [1] = experiment: Trypanocidal activity against epimastigote stage of Trypanosoma cruzi assessed as cell viability after 24 hrs by MTT assay
Vero = experiment: Cytotoxicity against african green monkey Vero cells by MTT assay; assay type: cell-based; conditions: Chlorocebus sabaeus
Outline: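 Vero cells in RPMI 1640 without phenol red, with compound added from DMSO (final below 0.25% v/v). Read by MTT (5 mg/mL) plus 0.22 mg/mL phenazine methosulfate for 4 h at 37 °C, formazan dissolved in 10% SDS/0.01 M HCl overnight, OD at 570 nm. IC50 from four-parameter nonlinear fit; at least three experiments, triplicate cultures.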

MCF7 [2] = experiment: Antiproliferative activity against human MCF7 cells after 72 hrs; assay type: functional, cell-based; conditions: MCF7, 72 h
Outline: (§1)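 Cells grown in DMEM with 10% FCS, penicillin/streptomycin and 1 mM glutamine. Seeded at 3 × 10³ cells/well and allowed to attach for 24 h at 37 °C in 5% CO₂. Exposed continuously for 72 h to four serial dilutions (12.5 to 100 µM), in triplicate; final DMSO 0.1%, DMSO-only controls. Read by sulforhodamine B after TCA fixation, with doxorubicin as reference.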

[3] = Antiproliferative activity against human PC3 cells after 72 hrs; assay type: functional, cell-based; conditions: PC-3, 72 h
Outline: as §1

[4] = Antiproliferative activity against human dermal fibroblast cells after 72 hrs; assay type: cell-based
Outline: as §1

MDA-MB-231 = experiment: Antiproliferative activity against human MDA-MB-231 cells after 72 hrs; assay type: functional, cell-based; conditions: MDA-MB-231, 72 h
Outline: as §1

Fibroblast [5] = experiment: Selectivity index, ratio of IC50 for human dermal fibroblast cells to IC50 for human PC3 cells; assay type: functional
Outline: (§2)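 Selectivity index calculated as IC50 in non-tumoral dermal human fibroblasts divided by IC50 in the cancer line. Both IC50s come from a 72 h sulforhodamine B growth assay with four dilutions (12.5–100 µM) in triplicate.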

MCF7 [6] = experiment: Selectivity index, ratio of IC50 for human dermal fibroblast cells to IC50 for human MCF7 cells; assay type: functional
Outline: as §2

Trypanosoma cruzi [7] = experiment: Trypanocidal activity against trypomastigote form of Trypanosoma cruzi infected in african green monkey Vero cells assessed as cell viability after 5 to 7 days by MTT assay; assay type: functional
[8] = Selectivity index, ratio of CC50 for african green monkey Vero cells to IC50 for epimastigote stage of Trypanosoma cruzi; assay type: functional
Outline: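 Selectivity index taken as Vero IC50 divided by epimastigote IC50. Both values are from MTT viability assays, with Vero cells read at 37 °C and epimastigotes at 28 °C.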

Fibroblast [9] = experiment: Selectivity index, ratio of IC50 for human dermal fibroblast cells to IC50 for human MDA-MB-231 cells; assay type: functional
Outline: as §2

## O=C1C=C(Nc2ccc(O)cc2)C(=O)c2ccccc21
Trypanosoma cruzi [1]
  IC50: > 25 µM
Vero
  IC50: > 25 µM

## COc1ccc(NC2=CC(=O)c3ccccc3C2=O)cc1
MCF7 [2]
  IC50: > 100 µM
[3]
  IC50: 35.4 µM
[4]
  IC50: 65.4 µM
Trypanosoma cruzi [1]
  IC50: > 25 µM
Vero
  IC50: > 25 µM
MDA-MB-231
  IC50: > 100 µM

## COc1ccc(OC)c(NC2=CC(=O)c3ccccc3C2=O)c1
MCF7 [2]
  IC50: 0.21 µM
[3]
  IC50: 1.03 µM
[4]
  IC50: > 100 µM
Fibroblast [5]
  Selectivity Index: >97
Trypanosoma cruzi [1]
  IC50: 23.3 µM
Vero
  IC50: > 50 µM
MCF7 [6]
  Selectivity Index: >480
MDA-MB-231
  IC50: 87.5 µM

## COc1ccc(OC)c(NC2=C(Cl)C(=O)c3ccccc3C2=O)c1
Trypanosoma cruzi [1]
  IC50: > 100 µM
Vero
  IC50: > 100 µM

## O=C1C=C(Nc2ccc3ccccc3c2)C(=O)c2ccccc21
Trypanosoma cruzi [1]
  IC50: 9.02 µM
Vero
  IC50: 6.97 µM
Trypanosoma cruzi [7]
  inhibition (INH): 86.02%
[8]
  Selectivity Index: 0.77

## O=C1C(O)=C(c2ccccc2[N+](=O)[O-])C(=O)c2ccccc21
Trypanosoma cruzi [1]
  IC50: > 100 µM
Vero
  IC50: > 100 µM

## COc1ccccc1NC1=CC(=O)c2ccccc2C1=O
MCF7 [2]
  IC50: > 100 µM
[3]
  IC50: > 100 µM
[4]
  IC50: > 100 µM
Trypanosoma cruzi [1]
  IC50: 3.49 µM
Vero
  IC50: > 25 µM
Trypanosoma cruzi [7]
  inhibition (INH): 18.78%
MDA-MB-231
  IC50: > 100 µM

## COc1cccc(NC2=CC(=O)c3ccccc3C2=O)c1
MCF7 [2]
  IC50: > 100 µM
[3]
  IC50: > 100 µM
[4]
  IC50: > 100 µM
Trypanosoma cruzi [1]
  IC50: > 25 µM
Vero
  IC50: > 25 µM
MDA-MB-231
  IC50: > 100 µM

## COc1ccc(NC2=CC(=O)c3ccccc3C2=O)cc1OC
MCF7 [2]
  IC50: 22.2 µM
[3]
  IC50: 10.4 µM
[4]
  IC50: > 100 µM
Trypanosoma cruzi [1]
  IC50: 25 µM
Vero
  IC50: > 25 µM
MDA-MB-231
  IC50: 10.2 µM

## COc1ccc(NC2=CC(=O)c3ccccc3C2=O)c(OC)c1
MCF7 [2]
  IC50: > 100 µM
[3]
  IC50: 60 µM
[4]
  IC50: > 100 µM
Trypanosoma cruzi [1]
  IC50: > 25 µM
Vero
  IC50: > 25 µM
MDA-MB-231
  IC50: > 100 µM

## CCCCCCOc1ccc(NC2=CC(=O)c3ccccc3C2=O)cc1
MCF7 [2]
  IC50: > 100 µM
[3]
  IC50: 27.9 µM
[4]
  IC50: > 100 µM
Trypanosoma cruzi [1]
  IC50: 1.72 µM
Vero
  IC50: 27 µM
Trypanosoma cruzi [7]
  inhibition (INH): 69.63%
MDA-MB-231
  IC50: > 100 µM
[8]
  Selectivity Index: 16

## Cc1ccc(NC2=CC(=O)c3ccccc3C2=O)c(C)c1
Trypanosoma cruzi [1]
  IC50: > 25 µM
Vero
  IC50: > 25 µM

## CCCCCCOc1ccc(NC2=C(Cl)C(=O)c3ccccc3C2=O)cc1
MCF7 [2]
  IC50: > 100 µM
[3]
  IC50: > 100 µM
[4]
  IC50: > 100 µM
Trypanosoma cruzi [1]
  IC50: 6.04 µM
Vero
  IC50: 196 µM
Trypanosoma cruzi [7]
  inhibition (INH): 46.3%
MDA-MB-231
  IC50: > 100 µM
[8]
  Selectivity Index: 32

## O=C1C=C(Nc2cccc3ccccc23)C(=O)c2ccccc21
Trypanosoma cruzi [1]
  IC50: 15.9 µM
Vero
  IC50: > 25 µM
Trypanosoma cruzi [7]
  inhibition (INH): 59.67%

## COc1cccc2c3c([nH]c12)C(=O)c1ccccc1C3=O
MCF7 [2]
  IC50: > 100 µM
[3]
  IC50: > 100 µM
[4]
  IC50: > 100 µM
Trypanosoma cruzi [1]
  IC50: 20.9 µM
Vero
  IC50: 21.7 µM
Trypanosoma cruzi [7]
  inhibition (INH): 12.21%
MDA-MB-231
  IC50: > 100 µM
[8]
  Selectivity Index: 0.95

## COc1ccc2c3c([nH]c2c1)C(=O)c1ccccc1C3=O
Trypanosoma cruzi [1]
  IC50: > 25 µM
Vero
  IC50: > 25 µM

## COc1ccc2[nH]c3c(c2c1)C(=O)c1ccccc1C3=O
MCF7 [2]
  IC50: > 100 µM
[3]
  IC50: > 100 µM
[4]
  IC50: > 100 µM
Trypanosoma cruzi [1]
  IC50: > 50 µM
Vero
  IC50: > 50 µM
MDA-MB-231
  IC50: > 100 µM

## COc1ccc(OC)c2c3c([nH]c12)C(=O)c1ccccc1C3=O
Trypanosoma cruzi [1]
  IC50: > 100 µM
Vero
  IC50: > 100 µM

## CCCCCCOc1ccc2[nH]c3c(c2c1)C(=O)c1ccccc1C3=O
Trypanosoma cruzi [1]
  IC50: > 100 µM
Vero
  IC50: > 100 µM

## COc1cc2c(cc1OC)C(=O)c1c([nH]c3cc(OC)c(OC)cc13)C2=O
Trypanosoma cruzi [1]
  IC50: > 100 µM
Vero
  IC50: > 100 µM

## COc1ccc2c(c1)c1c(n2C)C(=O)c2ccccc2C1=O
MCF7 [2]
  IC50: > 100 µM
[3]
  IC50: > 100 µM
[4]
  IC50: > 100 µM
Trypanosoma cruzi [1]
  IC50: > 25 µM
Vero
  IC50: > 25 µM
MDA-MB-231
  IC50: > 100 µM

## COc1cc2c3c(n(C)c2cc1OC)C(=O)c1ccccc1C3=O
MCF7 [2]
  IC50: > 100 µM
[3]
  IC50: > 100 µM
[4]
  IC50: > 100 µM
Trypanosoma cruzi [1]
  IC50: > 100 µM
Vero
  IC50: > 100 µM
MDA-MB-231
  IC50: > 100 µM

## COc1ccc(OC)c(NC2=CC(=O)c3ncccc3C2=O)c1
MCF7 [2]
  IC50: 0.12 µM
[3]
  IC50: 0.53 µM
[4]
  IC50: 22.5 µM
Fibroblast [5]
  Selectivity Index: 42
Trypanosoma cruzi [1]
  IC50: 2.45 µM
Vero
  IC50: 15.4 µM
MCF7 [6]
  Selectivity Index: 188
Trypanosoma cruzi [7]
  inhibition (INH): 32.62%
MDA-MB-231
  IC50: 8.8 µM
[8]
  Selectivity Index: 6.3

## O=C1C(Cl)=C(Nc2cccnc2)C(=O)c2ccccc21
Trypanosoma cruzi [1]
  IC50: > 100 µM
Vero
  IC50: > 100 µM

## Cc1cnc2c(c1)C(=O)C=C(Nc1ccccc1)C2=O
Trypanosoma cruzi [1]
  IC50: 5.79 µM
Vero
  IC50: 16.2 µM
Trypanosoma cruzi [7]
  inhibition (INH): 58.2%
[8]
  Selectivity Index: 2.7

## COc1ccc(OC)c(NC2=CC(=O)C3=C(OC(C)(C)C3)C2=O)c1
Trypanosoma cruzi [1]
  IC50: 12.3 µM
Vero
  IC50: 15.5 µM
Trypanosoma cruzi [7]
  inhibition (INH): 7.5%
[8]
  Selectivity Index: 1.3

## Cn1ncc2c1C(=O)C1=C(CC(C)(C)O1)C2=O
Trypanosoma cruzi [1]
  IC50: 2.53 µM
Vero
  IC50: 13.4 µM
Trypanosoma cruzi [7]
  inhibition (INH): 38.57%
[8]
  Selectivity Index: 5.3

## COc1cc2c(cc1OC)C(=O)C(c1cc(OC)c(OC)cc1[N+](=O)[O-])=C(O)C2=O
Trypanosoma cruzi [1]
  IC50: > 100 µM
Vero
  IC50: > 100 µM

## O=C1C=C(Nc2ccccc2)C(=O)c2ccccc21
Trypanosoma cruzi [1]
  IC50: > 25 µM
Vero
  IC50: > 10 µM

## O=C1c2ccccc2C(=O)c2c1[nH]c1ccccc21 [BENZOCARBAZOLEDIONE]
Trypanosoma cruzi [1]
  IC50: > 10 µM
Vero
  IC50: > 10 µM

## COc1cccc2c1C(=O)c1c(O)c3c(c(O)c1C2=O)C[C@@](O)(C(=O)CO)C[C@@H]3O[C@H]1C[C@H](N)[C@H](O)[C@H](C)O1 [DOXORUBICIN]
MCF7 [2]
  IC50: 0.32 µM
[3]
  IC50: 0.54 µM
[4]
  IC50: 7.86 µM
Fibroblast [5]
  Selectivity Index: 15
MCF7 [6]
  Selectivity Index: 25
MDA-MB-231
  IC50: 0.31 µM
Fibroblast [9]
  Selectivity Index: 25

## CC1CS(=O)(=O)CCN1/N=C/c1ccc([N+](=O)[O-])o1 (stereo not given) [NIFURTIMOX]
Trypanosoma cruzi [1]
  IC50: 21.1 µM
Vero
  IC50: 411 µM
Trypanosoma cruzi [7]
  inhibition (INH): 42.62%
[8]
  Selectivity Index: 20
